Rows were chosen to be rich in hits. Some 7.9% of all compounds tested hit in one or more screens of this group.
SF1 activator: activators of human SF-1, primary screen, cell-based, CHO-K1, Gal4-SF-1 LBD, luciferase luminescence. Steroidogenic factor 1 (Homo sapiens), Q13285. CHO-K1 Gal4-SF-1 LBD luciferase reporter; % increase over DMSO SF-1-specific signal. activation, % at 10 µM. 65,000 compounds, 1.9% hits. AID 522, 2006;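 active = activation above the mean activation of all tested compounds plus 3 SD, cut at about 50% in these data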
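Material: Transient Gal4-SF-1 LBD reporter, CHO-K1 | Input: 4,000 cells/well | Dosing: One dose, 10 µM compound, 1% DMSO | Incubation: 20 h compound treatment, 37 °C | Detection: SteadyLite luciferase luminescence | Evaluation: Percent activation relative to DMSO median and mock-transfected background | Benchmarks: DMSO-treated SF-1-transfected cells as negative, DMSO-treated mock-transfected cells lacking SF-1 as background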
JNK3 inh: JNK3 kinase activity inhibitors, primary screen, biochemical, human, purified enzyme. HTS. AID 746, 2007. inhibition, % at 8 µM. Mitogen-activated protein kinase 10 (Homo sapiens), P53779. 60,000 compounds, 0.61% hits; in the data active = inhibition above about 17%
Target sequence (P53779 whole entry, looked up): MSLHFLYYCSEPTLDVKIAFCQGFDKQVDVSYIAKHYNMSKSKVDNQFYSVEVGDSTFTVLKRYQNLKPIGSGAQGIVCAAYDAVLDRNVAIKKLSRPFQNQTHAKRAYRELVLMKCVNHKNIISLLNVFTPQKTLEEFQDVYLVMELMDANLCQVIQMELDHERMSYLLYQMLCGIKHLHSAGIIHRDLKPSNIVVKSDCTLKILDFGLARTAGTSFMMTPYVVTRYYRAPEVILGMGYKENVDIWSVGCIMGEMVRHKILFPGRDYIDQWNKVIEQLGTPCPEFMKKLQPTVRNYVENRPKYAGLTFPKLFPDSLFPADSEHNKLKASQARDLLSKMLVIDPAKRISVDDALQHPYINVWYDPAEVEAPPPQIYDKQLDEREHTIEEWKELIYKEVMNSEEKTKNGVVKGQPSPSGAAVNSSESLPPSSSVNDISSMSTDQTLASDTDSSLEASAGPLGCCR
D1 mod: D1 CRE-luciferase signal change, two-sided – cell-based, HEK293 D1, dopamine EC30, D1 allosteric modulator project, primary screen. AID 641, 2007. D(1A) dopamine receptor (Homo sapiens), P21728. dopamine EC30 potentiation; actives deviate in either direction. 58,000 compounds, 5.9% hits. B-score at 10 µM;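 active = luminescence count or its row- and column-corrected plate score outside the 99.7% band of the plate's sample wells, on either side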
HEK293 NFkB inh: inhibitors of PMA/ionomycin-induced NF-kB reporter, primary screen, antigen receptor NF-kB inhibitor project, cell-based, HEK-293 luciferase reporter, luminescence; inhibition, % at 3 µM; 62,000 compounds, 0.21% hits; HEK-293 NF-kB luciferase reporter;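 active = inhibition above the mean of all tested compounds plus 3 SD, cut at about 40% in these data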
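Timing: 1 h pretreatment, 16 h stimulation, 37 °C; system: HEK-293 cells with stable firefly luciferase reporter driven by four HIV NF-kB elements; doses: 3 µM once, 0.30% DMSO; measured by: luciferase luminescence; control set: DMSO and 10 µM reference inhibitor; repeats: single test; reagent: PMA plus ionomycin mix as NF-kB-activating stimulus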
RORa activator: activators of orphan receptor RORA, primary screen, cell-based, luminescence; AID 560, 2006; 65,000 compounds, 1.5% hits; Nuclear receptor ROR-alpha (Homo sapiens), P35398; activation, % at 10 µM; CHO-K1 Gal4-RORA LBD luciferase reporter; percent increase over mock-subtracted basal signal;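 active = activation above the mean of all tested compounds plus 3 SD, cut at about 49% in these data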
Large screens that a line does not name were inactive.

CN(CCC#N)S(=O)(=O)c1ccc2c(c1)c(=O)n(C)c(=O)n2C	none (no result: JNK3 inh)
COc1ccc2c(c1)CCc1c(C(=O)NCc3cccnc3)noc1-2	none
O=C(Nc1ccncc1)c1cncc(Br)c1	none
O=c1nccc(NCc2ccco2)[nH]1	D1 mod -3
O=C(Nc1ccc2nsnc2c1)c1cccs1	none
Cc1ccc(-n2nnnc2SCC(=O)c2cc(C)n(CC3CCCO3)c2C)cc1 (stereo not given)	none
CCCc1cc(C(=O)Nc2ccccc2SC)no1	SF1 activator 56.5
CCOC(=O)c1sc2nc(NC(=O)c3cccs3)sc2c1C	RORa activator 60
CCOC(=O)c1ccccc1NC(=O)Cn1c(-c2nonc2N)nc2ccccc21	HEK293 NFkB inh 46.9 (no result: D1 mod)
COc1ccccc1OCCC(=O)OCCN1C(=O)c2ccccc2C1=O	none (no result: D1 mod)
Cc1cc(C(=O)OCC(=O)NCCc2ccccc2)c(C)o1	none
Cc1sc(NC(=O)CSc2nc(N)n(CC(=O)c3ccccc3)n2)c(C#N)c1C	none
Cc1[nH]c(=O)[nH]c1C(=O)CCCCC(=O)OCC(=O)Nc1ccccn1	JNK3 inh 43.1
COc1ccc2c(c1)CCc1c(C(=O)N3CCCCCC3)noc1-2	SF1 activator 57
Cc1nc(N)sc1-c1csc(Nc2ccc(Cl)cn2)n1	none
Cc1ccc(NC(=O)CSc2nc3nc(C)cc(C)c3c(=O)[nH]2)cc1	D1 mod 3.9 (no result: JNK3 inh)
COc1ccccc1OCC(=O)Nc1cccc(C(=O)N2CCOCC2)c1	none
COc1cccc(-c2csc(NC(=O)C3CC3)n2)c1	SF1 activator 60.1, RORa activator 74.4
CCCCNC(=O)c1cc(-c2ccc(OC)cc2)on1	RORa activator 59.0 (no result: JNK3 inh, D1 mod)
CC(C)c1ccc(-c2nnn(Cc3nc4ccccc4s3)n2)cc1	none
Cc1csc(NC(=O)c2ccoc2C)n1	SF1 activator 56
CCCCNC(=O)c1cc(-c2ccc(F)cc2)on1	RORa activator 72.5
COc1cc(C(=O)OCC(=O)Nc2c(F)c(F)c(F)c(F)c2F)cc(OC)c1OC	none
COc1ccc(S(=O)(=O)N2CCC(C(=O)Nc3ccccc3C)CC2)c2cccnc12	none
O=C(Nc1ccccc1C(=O)OCC(=O)N1CCc2ccccc2C1)c1ccco1	none
CCN=c1scc(C)n1/N=C/c1ccsc1	SF1 activator 70.5, RORa activator 69.0
Cc1noc(C)c1C(=O)OCC(=O)NCCC1=CCCCC1	none (no result: D1 mod)
Cc1cc(C(=O)NC2=NCCS2)cs1	SF1 activator 53
c1ccc(-c2noc(-c3cccc4ccccc34)n2)cc1	SF1 activator 65.1, RORa activator 61.1
Cn1c(CSc2ccccc2)c(C#N)c2ccccc21	RORa activator 61.4
Cc1cc(C)cc(OCC(=O)NCC2CCCO2)c1 (stereo not given)	D1 mod -4.8 (no result: SF1 activator, JNK3 inh, HEK293 NFkB inh, RORa activator)
CC1=C(C(=O)N2CCOCC2)C(c2ccccc2F)C2=C(CCCC2=O)N1 (stereo not given)	none (no result: D1 mod)
O=c1c2c3c(sc2nc2n1CCCCC2)CCCC3	SF1 activator 60, RORa activator 106
CC1CN(c2ncnc3c2cnn3-c2ccc(Cl)cc2)CC(C)O1 (stereo not given)	SF1 activator 75, RORa activator 67
Cc1cnc(NC(=O)CSc2nnc(-c3ccccc3)o2)s1	SF1 activator 88
COc1ccc2oc(=O)c(NC(=O)C3CCCCC3)cc2c1	none (no result: D1 mod)
c1ccc(CN2CCN(CCCNc3ccc4nnc(-c5ccccc5)n4n3)CC2)cc1	D1 mod -5.6
CCOc1ccc(Nc2cc(C)nc(N3CCOCC3)n2)cc1	none
